# Experimental data from different studies.
# Protocols differ between the studies behind these lines.
# Action: inhibitor
# Kir1 channel protein: Kir1 channel protein (Aedes aegypti, UniProt L0EQS9)
# MMP14: Matrix metalloproteinase-14 (MMP14, Homo sapiens, UniProt P50281)
# RPS6KA5: Ribosomal protein S6 kinase alpha-5 (RPS6KA5, Homo sapiens, UniProt O75582)
Structure (SMILES),target,observed,method,setting,IC50
O=[N+]([O-])c1ccc(N2CCN(S(=O)(=O)c3ccc(Cl)cc3)CC2)cc1NCc1ccco1,Kir1 channel protein,ion current,patch clamp,,0.0342 µM
Cc1ccc(C(=O)Nc2ccc(Oc3cc4cnn(C)c4cc3-c3cn[nH]c3)c(F)c2)c(=O)n1-c1ccc(F)cc1,"Vascular endothelial growth factor receptor 1 (FLT1, Homo sapiens, UniProt P17948)",enzyme activity,radiometric,,0.076 µM
N#Cc1ccc(N2CCN(S(=O)(=O)c3ccc(Cl)cc3)CC2)cc1NCc1ccncc1,Kir1 channel protein,ion current,patch clamp,,0.039 µM
O=C(O)CC(=O)C(=O)O,"L-lactate dehydrogenase B chain (LDHB, Homo sapiens, UniProt P07195)",enzyme activity,,,1020 µM
Cc1noc(-c2cc3cc(-c4nc(C(=O)NCc5ccccc5)[nH]c4C)ccc3[nH]2)n1,MMP14,enzyme activity,,,> 20 µM
O=C(Nc1cccnc1)N1CCC(Cc2cccc(Oc3ccc(C(F)(F)F)cn3)c2)CC1,"Arylacetamide deacetylase (Homo sapiens, UniProt P22760)",enzyme activity,,,> 10 µM
O=C(c1cc(O)c(O)c([N+](=O)[O-])c1)c1ccccc1F,"Catechol O-methyltransferase (COMT, Sus scrofa, UniProt Q99028)",enzyme activity,,,0.028 µM
O=S(=O)(c1ccc(Cl)cc1)N1CCN(c2cccc(NCc3ccncc3)c2)CC1,Kir1 channel protein,ion flux,,,4 to 9 µM
CC[C@H](C)[C@H](NC(C)=O)C(=O)N[C@@H](CCC(=O)O)C(=O)N[C@H](C(=O)N[C@H](C=O)CC(=O)O)[C@@H](C)O,"Caspase-8 (CASP8, Homo sapiens, UniProt Q14790)",enzyme activity,,,0.00174 µM
COc1ccc(CNc2c(CO)cnc3c(C4CC4)cc(C#N)cc23)cn1,"Dual 3',5'-cyclic-AMP and -GMP phosphodiesterase 11A (PDE11A, Homo sapiens, UniProt Q9HCR9)",enzyme activity,,,> 10 µM
O=C(Oc1nsnc1N1CCOCC1)N1CCCCC1,"Monoacylglycerol lipase ABHD6 (ABHD6, Homo sapiens, UniProt Q9BV23)",enzyme activity,fluorescence,lysate,0.085 µM
Cc1noc(-c2cc3cc(-c4nc(C(N)=O)[nH]c4C)ccc3[nH]2)n1,MMP14,enzyme activity,,,> 28 µM
COc1ccc(F)cc1C(=O)NCc1ccc(-c2nn([C@@H](C)C(F)(F)F)c(N)c2C(N)=O)cc1,"Tyrosine-protein kinase BTK (BTK, Homo sapiens, UniProt Q06187, C481S)",phosphorylation in cells,,,0.0081 µM
CC/C(=N\NC(=O)C(C)Nc1ccccc1)c1ccc(O)c(C)c1O (stereo not drawn),RPS6KA5,enzyme activity,,,0.0132 µM
CCS(=O)(=O)N1CCN(c2ccc([N+](=O)[O-])c(NCc3cccnc3)c2)CC1,Kir1 channel protein,ion flux,,,21 µM
CN1CCN(c2ccc(Nc3ncc4cc(C#N)c(=O)n(C5CCCC5)c4n3)cc2)CC1,RPS6KA5,enzyme activity,,,9.21 µM
O=c1c(O)c(-c2ccc(O)c(O)c2)oc2cc(O)cc(O)c12,"Cytochrome P450 2E1 (CYP2E1, Homo sapiens, UniProt P05181)",enzyme activity,HPLC,,104 µM
N#CN1C[C@H](n2nc(-c3ccc(Oc4ccc(Cl)cn4)cc3)c(C(N)=O)c2N)CCC12CC2,"Tyrosine-protein kinase BTK (BTK, Homo sapiens, UniProt Q06187)",enzyme activity,,,0.0005 to 0.004 µM
